The values below come from article PMC6140336 (Cell, 2018).

The subject of experiment [1] is TCR55-transduced 58−/− T cells. As to the kind of experiment: IL-2 ELISA, TCR55-transduced cell line. The experiment is classed as cell-based, murine. The note with it: peptide-pulsed KG-1 APCs or OKT3, 24 hrs, result in words. An outline of the steps: (§1)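 58−/− cells carrying the TCR were rested overnight in complete RPMI. KG-1 APCs were pulsed with peptide for 2 h or overnight at 37 °C, washed, and mixed 1:1 with the T cells for 24 hrs at 37 °C. Secreted mouse IL-2 was measured by sandwich ELISA (avidin-HRP, TMB, H3PO4 stop) read at 450 and 570 nm. Biological and technical triplicates.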
On the technique in general: In an ELISA, binding on a coated surface is turned into a signal by an enzyme label.

Experiment [2] concerns TCR589-transduced 58−/− T cells. As to the kind of experiment: IL-2 ELISA, TCR589-transduced cell line. The class given is cell-based, murine. The note with it: peptide-pulsed KG-1 APCs or OKT3, 24 hrs, result in words. The procedure, abridged:
as §1

The test system of experiment [3] is SKW3 T cells expressing TCR55. As to the kind of experiment: pERK1/2 phospho-flow cytometry, TCR55 cells. The class given is cell-based, human. The note with it: peptide-pulsed KG-1 cells or OKT3, 15 minutes, result in words. (In general: Flow cytometry measures light scatter and fluorescence of single cells or particles in a stream.)
Experiment [4] has as its system SKW3 T cells expressing TCR589. The experiment is described as follows: pERK1/2 phospho-flow cytometry, TCR589 cells. The class given is cell-based, human. The note with it: peptide-pulsed KG-1 cells or OKT3, 15 minutes, result in words. An outline of the steps:
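SKW3 cells were rested overnight. Peptide-pulsed KG-1 cells (2 h) were washed and mixed 1:1 with them (125,000 each), then co-cultured 15 min at 37 °C. Cells were fixed in 4% PFA then Cytofix (30 min, 37 °C), permeabilised in ice-cold methanol or Perm Buffer III, and stained 1 h at RT with anti-pERK1/2 (1:50) and anti-CD3. Mean pERK MFI of CD3+ cells by flow. Biological and technical triplicates.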

For the substance “OKT3: anti-CD3 antibody (clone OKT3), non-specific TCR stimulus”, the IL-2 secretion entry in experiment [1] and in experiment [2] was “responded similarly” in each case. Further, the “ERK1/2 phosphorylation (pERK)” value in experiment [3] and in experiment [4] was “robust ERK1/2 phosphorylation” in each case.
